Compound activity from PubChem.
Hits are enriched below; roughly 1.7% of the tested compounds scored in any of these assays.
STEP block: STEP (human) phosphatase inhibition | P54829 | recombinant STEP, OMFP fluorogenic substrate, fluorescence | inhibition, % at 20 µM | hit rate 0.25% among 360,000;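 active = inhibition at 20 µM, scaled per plate between control wells, above about 37%, limit read from the data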;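 also: 0% = DMSO with enzyme and substrate and 100% = substrate only without enzyme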
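Material: STEP (striatal-enriched tyrosine phosphatase) enzyme, cell-free | Medium: 50 mM Bis-Tris pH 6.0 with 2.5 mM DTT and 0.005% Tween 20 | Read-out: Percent inhibition scaled to no-enzyme and uninhibited-enzyme controls, plate-pattern corrected | Signal: Fluorescence read at 480 nm ex / 540 nm em | Times: 20 min reaction, room temperature, in the dark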
Scp-1 inhibitor: blocks human Scp-1 phosphatase activity; inhibition, % at 20 µM; hit rate 0.88% among 340,000; Recombinant Scp1, phosphopeptide, malachite green phosphate absorbance; Q9GZU7;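 active = inhibition above about 50% at 20 µM, limit read from the data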;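 also: plate controls were DMSO wells with enzyme for no effect and wells lacking enzyme for full effect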
Target sequence (Q9GZU7 76-261 limits assumed): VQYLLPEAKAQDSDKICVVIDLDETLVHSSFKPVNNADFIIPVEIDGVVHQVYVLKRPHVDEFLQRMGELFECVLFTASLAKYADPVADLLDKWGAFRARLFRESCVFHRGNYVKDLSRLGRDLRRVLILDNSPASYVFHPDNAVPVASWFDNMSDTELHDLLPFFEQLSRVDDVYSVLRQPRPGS
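System: truncated SCP-1 phosphatase (76-261aa); medium: Tris acetate buffer pH 5.5 with MgCl2 and Tween-20; incubation: 45 min room-temperature reaction, 5 min colour, 30 min stabiliser; compound: single 20 µM dose, 1% DMSO; reagent: Phosphorylated 17-residue peptide substrate; read-out: % inhibition at 20 µM; technique: colorimetric free-phosphate detection, absorbance 630 nm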
SUMO1-SIM PPI: modulators of human SUMO1-mediated protein-protein interactions. SUMO1 binding to a labelled peptide, TR-FRET, 1 h. inhibition, % at 20 µM. hit rate 0.33% among 360,000. AID 602429; in the data active = inhibition above about 37%
DSG3 Ab inh: human desmoglein-3 autoantibody binding inhibition; hit rate 0.48% among 310,000; binding (percent of control), % at 10 µM; DSG3-coupled beads, scFv-anti-DSG3-GFP binding, flow cytometry; hits give low values; P32926; AID 588358;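 active = binding more than 3 SD below its plate's average and above zero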;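 also: hits lower antibody fragment binding to DSG3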
LMPTP inh: LMPTP (human) inhibition | hit rate 0.22% among 360,000 | recombinant LMPTP-A, OMFP fluorogenic substrate, fluorescence intensity | P24666 | inhibition, % at 20 µM;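 active = compounds that cut the enzyme signal by at least half of the control window in the single-dose screen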;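 also: plate controls were DMSO wells with enzyme plus substrate for no effect and substrate without enzyme for full effect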
Target sequence (P24666 whole entry, looked up): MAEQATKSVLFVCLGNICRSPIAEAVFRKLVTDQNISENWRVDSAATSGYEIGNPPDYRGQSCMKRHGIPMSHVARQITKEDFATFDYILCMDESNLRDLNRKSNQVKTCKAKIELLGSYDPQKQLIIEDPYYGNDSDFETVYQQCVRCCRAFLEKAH
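Test system: LMPTP-A phosphatase enzyme; input: 0.625 nM LMPTP-A final; reagent: OMFP substrate, 400 µM final; compound dosing: 20 µM single dose, 3% DMSO; incubation: 50 min dark incubation at room temperature; measured by: endpoint fluorescence intensity from OMFP dephosphorylation; measure: % inhibition relative to no-enzyme and uninhibited control wells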
An asterisk follows results filed as active; / = no result shown.

SMILES	STEP block	Scp-1 inhibitor	SUMO1-SIM PPI	DSG3 Ab inh	LMPTP inh
COc1ccc(COC(=O)Oc2ccc(CNC(C)=O)cc2OC)c([N+](=O)[O-])c1	-1	5	-27	105	2
N#C/C(=C\c1ccc(OCc2ccc(Cl)cc2)cc1)C(=O)Nc1cccc(C(=O)O)c1	58*	14	66*	108	36
CC(=O)Nc1ccc(-c2ccc3nnc(C)n3n2)cc1	1	-15	-20	88	-1
COCCNc1nc(NCc2cc(-c3ccc(OC)cc3)no2)c2sccc2n1	2	/	7	/	57*
Cc1c(C)c2ccc(OCC(=O)Nc3ccccn3)cc2oc1=O	0	6	55*	126	0
CCCC(C(=O)N(C)CC(=O)Nc1ccc(N2CCOCC2)cc1)c1ccccc1 (stereo not given)	0	-9	-33	107	-10
CCN(C(=O)COC(=O)c1ccccc1NCCO)c1cccc2ccccc12	-3	-1	8	99	1
COC(=O)CCC(=O)NC1CC(C)(C)Cc2c1cnn2-c1ccccc1 (stereo not given)	-1	-8	3	111	-2
Cc1ccc(Cl)cc1NC(=S)N(CCCN1CCN(C)CC1)Cc1cccs1	-1	-1	-2	93	0
O=C(O)c1cc(O)c2c(c1)[C@@H]([C@H]1c3cc(C(=O)O)cc(O)c3C(=O)c3c(O[C@@H]4O[C@H](CO)[C@@H](O)[C@H](O)[C@H]4O)cccc31)c1cccc(O[C@@H]3O[C@H](CO)[C@@H](O)[C@H](O)[C@H]3O)c1C2=O	/	86*	/	/	/
CS(=O)(=O)Nc1ccccc1C(=O)Nc1cc(Cl)cc(Cl)c1	0	-3	5	99	1
CC(=O)c1sc(Nc2ccc3c(c2)OCO3)nc1C	2	/	-29	/	1
O=C(O)CSc1ncnc2nc[nH]c12	0	-14	1	99	-1
COc1cccc(C(=O)N2CCN(S(C)(=O)=O)CC2)c1	2	0	1	102	-1
O=S(=O)(c1cccc2ccccc12)N1CCSC1	-2	-2	-3	103	0
C[n+]1ccccc1/C=C/c1ccccc1Cl	-2	98*	-7	113	-3
COc1ccc(S(=O)(=O)NCCC(=O)OCC(=O)c2ccc[nH]2)cc1[N+](=O)[O-]	2	36	-11	90	11
COc1cc2c(cc1OC)C(C)N(C(=O)Cn1ncc3c1-c1ccccc1OC3)CC2 (stereo not given)	-2	18	2	89*	-1
CCNCc1cc(Cl)cc(OC)c1OC(C)C	2	-6	1	102	-2
Cc1ccc(-c2cn3cccc(C)c3n2)cc1	1	6	0	105	1
O=C1CC(C(=O)Nc2ccc(F)cc2)n2cnnc2N1 (stereo not given)	2	-1	-1	2.4*	-1
CCSc1nc(C)nc2sc(C)c(C)c12	4	-12	79*	101	1
Cc1csc(NC(=O)C(NS(=O)(=O)c2ccc(Br)s2)c2ccccc2)n1 (stereo not given)	0	-5	0	86*	0
O=C(CN1CCN(c2ccccc2O)CC1)Nc1ccc([N+](=O)[O-])cc1Br	-2	-3	-8	94*	0
CCOC(=O)c1c(NC(=O)CSc2nnc(C)c(=O)[nH]2)sc2c1CCCC2	4	-13	25	/	-1
O=C(N/N=C/c1ccc(OC(=O)c2ccc([N+](=O)[O-])cc2)cc1)c1cccnc1	1	0	-5	8.2*	2
Cc1ccc(-n2nc3c(c2NC(=O)C2CCCC2)CS(=O)(=O)C3)cc1	0	11	-4	/	-1
CC(C)Nc1nc(NCCN2CCCC2)c2sc(-c3ccccc3)cc2n1	8	/	-57	/	52*
O=C(COC(=O)C1CC(=O)N(Cc2ccccc2)C1)c1ccc(F)cc1 (stereo not given)	0	10	0	98	1
COc1ccc(OCC(=O)Nc2ccc(NC(=O)c3ccccc3Cl)c(OC)c2)cc1	-1	-13	3	100	1
